Measurements from ChEMBL document CHEMBL3632509, “Inhibition of Inflammatory and Neuropathic Pain by Targeting a Mu Opioid Receptor/Chemokine Receptor5 Heteromer (MOR-CCR5)” (J Med Chem, 2015).
The source made the active and inactive calls.

Experiments:
[1] = tested on: Mus musculus; assay: Antinociceptive activity in normal ICR-CD1 mouse assessed as withdrawal latency for radiant heat at 1000 pmol, icv by tail flick assay; assay type: functional
In short: (§1)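 Male ICR-CD1 mice (17–25 g); LPS groups given LPS 1 mg/kg i.p. 24 h before testing, others untreated. Compound dissolved in 5% DMSO, diluted to <1% DMSO, given i.t. or i.c.v. in 5 µl to conscious mice. Radiant-heat tail flick, latency before and at peak time after drug, 10 s cut-off; %MPE = (test−control)/(10−control)×100. At least three groups of 8–10 mice per dose–response curve, each mouse used once.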

[2] = tested on: Mus musculus; assay: Antinociceptive activity in i.t dosed LPS-induced ICR-CD1 mouse thermal hyperalgesia model assessed as withdrawal latency for radiant heat by tail flick assay relative to TAK-220 and N-((4aS,7S,7aR,12bS)-4a,9-Dihydroxy-3-methyl-2,3,4,4a,5,6,7,7a-octahydro-1H-4,12-methanobenzofuro[3,2-e][…]-7-yl)-2-((3,7,17-trioxo-5-oxa-2,8,16-triazaoctadecan-18-yl)oxy)acetamide combination; assay type: functional
[3] = tested on: Mus musculus; assay: Antinociceptive activity in i.t dosed LPS-induced ICR-CD1 mouse thermal hyperalgesia model assessed as withdrawal latency for radiant heat by tail flick assay; assay type: functional; in short: as §1
[4] = species: Mus musculus; assay: Antinociceptive activity in LPS-induced ICR-CD1 mouse thermal hyperalgesia model assessed as withdrawal latency for radiant heat at 1000 pmol i.c.v by tail flick assay; assay type: functional; in short: as §1
[5] = tested on: Mus musculus; assay: Selectivity ratio of ED50 for antinociceptive activity in i.c.v dosed ICR-CD1 mouse to ED50 for i.t dosed ICR-CD1 mouse; assay type: functional
In short: (§2)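 Ratios compare i.c.v. with i.t. dosing, or untreated mice with LPS-pretreated mice (1 mg/kg i.p., 24 h). All mice are male ICR-CD1.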

[6] = tested on: Mus musculus; assay: Selectivity ratio of ED50 for antinociceptive activity in i.c.v dosed LPS-induced ICR-CD1 mouse thermal hyperalgesia model to ED50 for i.t dosed LPS-induced ICR-CD1 mouse thermal hyperalgesia model; assay type: functional; in short: as §2
[7] = tested on: Mus musculus; assay: Antinociceptive activity in i.t dosed LPS-induced ICR-CD1 mouse thermal hyperalgesia model assessed as withdrawal latency for radiant heat at ED50 after 24 hrs by tail flick assay; assay type: functional
In short: (§3)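 Acute tolerance in male ICR-CD1 mice, either untreated or given LPS 1 mg/kg i.p. 24 h before testing. The ED80–90 dose is given i.t. or i.c.v. (5 µl, <1% DMSO) on day 1. The same dose is given again 24 h later to the same mouse and retested by radiant-heat tail flick (10 s cut-off, %MPE).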

[8] = tested on: Mus musculus; assay: Toxicity in i.t dosed ICR-CD1 mouse at ED50 after 24 hrs; assay type: organism-based; conditions: in vivo, icv_or_intrathecal; in short: as §3
[9] = tested on: Mus musculus; assay: Antinociceptive activity in i.t dosed normal ICR-CD1 mouse assessed as withdrawal latency for radiant heat by tail flick assay; assay type: functional; in short: as §1
[10] = tested on: Mus musculus; assay: Antinociceptive activity in i.t dosed complete Freund's adjuvant-induced ICR-CD1 mouse mechanical hyperalgesia model by von Frey test; assay type: functional
[11] = tested on: Mus musculus; assay: Toxicity in i.t dosed LPS-induced ICR-CD1 mouse thermal hyperalgesia model at ED50 after 24 hrs; assay type: organism-based; conditions: in vivo, icv_or_intrathecal; in short: as §3
[12] = tested on: Mus musculus; assay: Antinociceptive activity in i.c.v dosed LPS-induced ICR-CD1 mouse thermal hyperalgesia model assessed as withdrawal latency for radiant heat by tail flick assay; assay type: functional; in short: as §1
[13] = tested on: Mus musculus; assay: Toxicity in i.c.v dosed LPS-induced ICR-CD1 mouse thermal hyperalgesia model at ED50 after 24 hrs; assay type: organism-based; conditions: in vivo, icv_or_intrathecal; in short: as §3
[14] = tested on: Mus musculus; assay: Antinociceptive activity in normal ICR-CD1 mouse assessed as withdrawal latency for radiant heat at 250 pmol, icv by tail flick assay; assay type: functional; in short: as §1
[15] = tested on: Mus musculus; assay: Antinociceptive activity in normal ICR-CD1 mouse assessed as withdrawal latency for radiant heat at 500 pmol, icv by tail flick assay; assay type: functional; in short: as §1
[16] = tested on: Mus musculus; assay: Antinociceptive activity in i.t dosed LPS-induced ICR-CD1 mouse thermal hyperalgesia model assessed as withdrawal latency for radiant heat at ED50 by tail flick assay in presence of 45 mg/kg, ip minocycline; assay type: functional, organism-based
In short: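 Male ICR-CD1 mice get LPS 1 mg/kg i.p. and 24 h later minocycline HCl 45 mg/kg i.p. in distilled water. Test compound is given i.t. 4 h after minocycline. Antinociception is read by radiant-heat tail flick (10 s cut-off) as %MPE. The ED50 comes from a dose–response curve, groups of n=8.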

[17] = tested on: Mus musculus; assay: Antinociceptive activity in i.t dosed LPS-induced ICR-CD1 mouse thermal hyperalgesia model assessed as withdrawal latency for radiant heat by tail flick assay relative to morphine; assay type: functional
[18] = species: Mus musculus; assay: Antinociceptive activity in LPS-induced ICR-CD1 mouse thermal hyperalgesia model assessed as withdrawal latency for radiant heat at 500 pmol i.c.v by tail flick assay; assay type: functional; in short: as §1
[19] = tested on: Mus musculus; assay: Selectivity ratio of ED50 for antinociceptive activity in i.t dosed normal ICR-CD1 mouse to ED50 for i.t dosed LPS-induced ICR-CD1 mouse thermal hyperalgesia model; assay type: functional; in short: as §2
[20] = species: Mus musculus; assay: Antinociceptive activity in normal ICR-CD1 mouse assessed as withdrawal latency for radiant heat at 500 pmol, it by tail flick assay; assay type: functional; in short: as §1
[21] = species: Mus musculus; assay: Antinociceptive activity in LPS-induced ICR-CD1 mouse thermal hyperalgesia model assessed as withdrawal latency for radiant heat at 1000 pmol i.t by tail flick assay; assay type: functional; in short: as §1
[22] = tested on: Mus musculus; assay: Toxicity in i.c.v dosed ICR-CD1 mouse at ED50 after 24 hrs; assay type: organism-based; conditions: in vivo, icv_or_intrathecal; in short: as §3
[23] = tested on: Mus musculus; assay: Antinociceptive activity in i.c.v dosed normal ICR-CD1 mouse assessed as withdrawal latency for radiant heat by tail flick assay; assay type: functional; in short: as §1
[24] = target: C-C chemokine receptor type 5 (Homo sapiens) (UniProt P51681); assay: Antagonist activity at CCR5 receptor (unknown origin) expressed in HEK293 cells assessed as inhibition of CCl5-induced calcium release at 1 uM by FLIPR assay; assay type: functional, cell-based
[25] = species: Mus musculus; assay: Antinociceptive activity in normal ICR-CD1 mouse assessed as withdrawal latency for radiant heat at 1000 pmol, it by tail flick assay; assay type: functional; in short: as §1

C-C chemokine receptor type 5 (Homo sapiens), sequence (P51681 whole entry, looked up): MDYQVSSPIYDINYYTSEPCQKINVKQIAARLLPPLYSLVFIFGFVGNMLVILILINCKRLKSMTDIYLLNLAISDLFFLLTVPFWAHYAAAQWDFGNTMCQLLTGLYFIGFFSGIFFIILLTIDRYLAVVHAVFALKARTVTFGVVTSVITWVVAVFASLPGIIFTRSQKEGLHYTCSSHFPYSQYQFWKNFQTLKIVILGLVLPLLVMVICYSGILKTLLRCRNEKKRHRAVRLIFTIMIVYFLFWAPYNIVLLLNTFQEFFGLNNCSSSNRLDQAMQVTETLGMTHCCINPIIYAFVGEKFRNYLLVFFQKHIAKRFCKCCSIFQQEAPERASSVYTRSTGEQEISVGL

Cc1ccc(N(CCCN2CCC(Cc3ccc(C(N)=O)cc3)CC2)C(=O)C2CCN(C(=O)COCC(=O)NCCCCCCCCCNC(=O)COCC(=O)N[C@H]3CC[C@@]4(O)[C@H]5Cc6ccc(O)c7c6[C@@]4(CCN5C)[C@H]3O7)CC2)cc1Cl
MPE [1]: 54.5%
Selectivity Index [2]: 6.2
ED50 [3]: 8.43 pmol
MPE [4]: 63.1%
Ratio ED50 [5]: 63.98
Ratio ED50 [6]: 118.62
MPE [7]: 24%
Activity [8]: Non-toxic
ED50 [9]: 15.83 pmol

CN1CC[C@]23c4c5ccc(O)c4O[C@H]2[C@@H](O)C=C[C@H]3[C@H]1C5 [MORPHINE]
ED50 [3]: 35 pmol
ED50 [10]: 15 pmol
Ratio ED50 [5]: 11
Ratio ED50 [6]: 8
ED50 [9]: 27 pmol

Cc1ccc(N(CCCN2CCC(Cc3ccc(C(N)=O)cc3)CC2)C(=O)C2CCN(C(=O)COCC(=O)NCCCCCCCCCCCCNC(=O)COCC(=O)N[C@H]3CC[C@@]4(O)[C@H]5Cc6ccc(O)c7c6[C@@]4(CCN5C)[C@H]3O7)CC2)cc1Cl
MPE [1]: 27.6%
Selectivity Index [2]: 0.4
ED50 [3]: 122.7 pmol
MPE [4]: 55.7%
Ratio ED50 [5]: 2.97
Activity [11]: Toxic
Activity [8]: Toxic
ED50 [9]: 336.9 pmol

Cc1ccc(N(CCCN2CCC(Cc3ccc(C(N)=O)cc3)CC2)C(=O)C2CCN(C(=O)COCC(=O)NCCCCCCCNC(=O)COCC(=O)N[C@H]3CC[C@@]4(O)[C@H]5Cc6ccc(O)c7c6[C@@]4(CCN5C)[C@H]3O7)CC2)cc1Cl
Selectivity Index [2]: 4.5
ED50 [3]: 11.41 pmol
ED50 [12]: 692.4 pmol
Activity [13]: Toxic
Ratio ED50 [5]: 1.5
Ratio ED50 [6]: 60.68
Activity [11]: Non-toxic
Activity [8]: Toxic
MPE [14]: 35.9%
ED50 [9]: 166.4 pmol

Cc1ccc(N(CCCN2CCC(Cc3ccc(C(N)=O)cc3)CC2)C(=O)C2CCN(C(=O)COCC(=O)NCCCCCCCCCCNC(=O)COCC(=O)N[C@H]3CC[C@@]4(O)[C@H]5Cc6ccc(O)c7c6[C@@]4(CCN5C)[C@H]3O7)CC2)cc1Cl
Selectivity Index [2]: 3559
ED50 [3]: 0.01461 pmol
MPE [15]: 49.7%
Activity [16]: inactive
fold change (FC) [17]: 1500
MPE [18]: 41.1%
Selectivity Index [19]: 3000
Activity [11]: Non-toxic
Activity [8]: Non-toxic
ED50 [9]: 45.75 pmol

CNC(=O)COCC(=O)NCCCCCCCNC(=O)COCC(=O)N1CCC(C(=O)N(CCCN2CCC(Cc3ccc(C(N)=O)cc3)CC2)c2ccc(C)c(Cl)c2)CC1
MPE [20]: 28.1%
MPE [4]: 51.9%
MPE [15]: 43.9%
MPE [21]: 32.4%

Cc1ccc(N(CCCN2CCC(Cc3ccc(C(N)=O)cc3)CC2)C(=O)C2CCN(C(=O)COCC(=O)NCCCCCNC(=O)COCC(=O)N[C@H]3CC[C@@]4(O)[C@H]5Cc6ccc(O)c7c6[C@@]4(CCN5C)[C@H]3O7)CC2)cc1Cl
Selectivity Index [2]: 4.8
ED50 [3]: 10.92 pmol
Activity [22]: Toxic
ED50 [12]: 187.1 pmol
Activity [13]: Toxic
Ratio ED50 [5]: 3.14
Ratio ED50 [6]: 6.38
Activity [11]: Non-toxic
Activity [8]: Toxic
ED50 [9]: 370.6 pmol
ED50 [23]: 358.2 pmol

CNC(=O)COCC(=O)N1CCC(C(=O)N(CCCN2CCC(Cc3ccc(C(N)=O)cc3)CC2)c2ccc(C)c(Cl)c2)CC1
Activity [24]: Active

CNC(=O)COCC(=O)NCCCCCCCNC(=O)COCC(=O)N[C@H]1CC[C@@]2(O)[C@H]3Cc4ccc(O)c5c4[C@@]2(CCN3C)[C@H]1O5
ED50 [3]: 21.29 pmol
Activity [22]: Toxic
ED50 [12]: 168.9 pmol
Activity [13]: Toxic
Ratio ED50 [5]: 0.95
Ratio ED50 [6]: 7.93
Activity [11]: Toxic
Activity [8]: Toxic
ED50 [9]: 113.3 pmol
ED50 [23]: 108.2 pmol

CC(=O)N1CCC(C(=O)N(CCCN2CCC(Cc3ccc(C(N)=O)cc3)CC2)c2ccc(C)c(Cl)c2)CC1
MPE [1]: 26.2%
MPE [4]: 7.6%
Ratio ED50 [5]: 1
MPE [21]: 49%
MPE [25]: 34.2%
Ratio ED50 [6]: 6.48
Activity [24]: Active

Cc1ccc(N(CCCN2CCC(Cc3ccc(C(N)=O)cc3)CC2)C(=O)C2CCN(C(=O)COCC(=O)NCCNC(=O)COCC(=O)N[C@H]3CC[C@@]4(O)[C@H]5Cc6ccc(O)c7c6[C@@]4(CCN5C)[C@H]3O7)CC2)cc1Cl
Selectivity Index [2]: 4.9
ED50 [3]: 10.6 pmol
Activity [22]: Toxic
ED50 [12]: 56.41 pmol
Activity [13]: Toxic
Ratio ED50 [5]: 3.29
Ratio ED50 [6]: 5.32
Activity [11]: Non-toxic
Activity [8]: Non-toxic
ED50 [9]: 32.34 pmol
ED50 [23]: 106.6 pmol
